The values below come from ChEMBL document CHEMBL2163319, “Stereoselective synthesis and antiviral activity of methyl-substituted cycloSal-pronucleotides” (J Med Chem, 2012).

The subject of series [1] is Human immunodeficiency virus 2. Description: Antiviral activity against HIV-2 infected in wild type CEM cells assessed as inhibition of virus-induced cytopathicity after 4 days. To be noted: Human immunodeficiency virus 2, CCRF-CEM, 96 h. In kind it is functional, organism-based. The procedure, abridged:
(§1)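 Wild-type CEM/0 or thymidine kinase-deficient CEM/TK- T-lymphocyte cultures infected with HIV-1 or HIV-2 and exposed to virus and compound together for 4 days. Giant cell formation (virus-induced cytopathicity) scored by microscopy; value is the 50% effective concentration.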

The test system of series [2] is Human immunodeficiency virus 2. Description: Antiviral activity against HIV-2 infected in thymidine kinase deficient CEM cells assessed as inhibition of virus-induced cytopathicity after 4 days. In kind it is functional, organism-based. Particulars: Human immunodeficiency virus 2, CCRF-CEM, 96 h. The method, boiled down:
as §1
(In general: Damage to the host cells serves as the signal in cytopathic effect assays.)

Series [3] is described as follows: Cytotoxicity against human CEM cells. In kind it is cell-based. Particulars: CCRF-CEM (CEM) cells.
Series [4] is described as follows: Hydrolysis half life in 25 mM phosphate buffer at pH 7.3 by reversed HPLC analysis. The class given is physicochemical.
Series [5] concerns Human immunodeficiency virus 1. Briefly: Antiviral activity against HIV-1 infected in wild type CEM cells assessed as inhibition of virus-induced cytopathicity after 4 days. In kind it is functional, organism-based. Particulars: Human immunodeficiency virus 1, CCRF-CEM, 96 h. The procedure, abridged: as §1
Series [6] is described as follows: Hydrolysis half life in human CEM cell extracts at pH 6.9. In kind it is ADME, CCRF-CEM. The method, boiled down:
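CEM cell extracts (pH 6.9) incubated with the triester, added from a 3.0 mM DMSO stock, and sampled at several incubation times. Hydrolysis half-life determined.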

With `Cc1cccc2c1O[P@](=O)(OC[C@@H]1C=C[C@H](n3cc(C)c(=O)[nH]c3=O)O1)OC2`, the EC50 – broadly, the concentration needed to bring the measured effect to its halfway point – in series [1] was determined as 0.17 µM; in series [2], 0.16 µM; in series [5], 0.09 µM. Also, half-maximal cytotoxicity in series [3] (CC50) was put at 39 µM. Moreover, the half-life (in general, the time needed for the level to fall by half in the phase considered) is 22.1 h in series [4] and 18 h in series [6].
For the molecule `Cc1cn([C@H]2C=C[C@@H](CO)O2)c(=O)[nH]c1=O` [STAVUDINE], the results for the EC50 in series [1], in series [2] and in series [5] were 1.3 µM, 150 µM and 0.78 µM, respectively. For the same molecule, the CC50 (usually the concentration at which the toxic effect on the cells reaches its halfway point) in series [3] is more than 250 µM.
For the molecule `Cc1cccc2c1O[P@@](=O)(OC[C@@H]1C=C[C@H](n3cc(C)c(=O)[nH]c3=O)O1)OC2`, the EC50 in series [1] was 1.1 µM; in series [2] it was 3.2 µM; in series [5], 0.48 µM. Half-maximal cytotoxicity in series [3] (CC50) was put at 179 µM. The half-life is 9.2 h in series [4] and 8.7 h in series [6].
